# Measurements published in ChEMBL document CHEMBL4689842, “EUbOPEN Chemogenomics Library wave 1” (2021).
# Tested on: Fibroblast
# Test: Multiplex assay against human fibroblast
# Type: toxicity, cell-based
# How it was run: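 Values for tubulin, mitochondrial-mass and membrane-permeability phenotypes are per cents of cells with healthy nuclei. These cells were identified by CellPathfinder machine-learning gating of live cells that had been stained at seeding with Hoechst33342, BioTracker Green Microtubule Cytoskeleton Dye, MitoTracker Red and Annexin V Alexa Fluor 680 and imaged on a CQ1 microscope at 37°C and 5% CO2 after compound addition. The gating first set Hoechst high-intensity objects apart from normal cells, then split normal cells into healthy, pyknosed or fragmented nuclei, and pyknosed cells into mitotic or apoptotic.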
# [1] = 12 h, 1 µM, compound concentration 1 uM, replicate 1
# [2] = 12 h, 1 µM, compound concentration 1 uM, replicate 2
# [3] = 12 h, 10 µM, compound concentration 10 uM, replicate 1
# [4] = 12 h, 10 µM, compound concentration 10 uM, replicate 2
# [5] = 24 h, 1 µM, compound concentration 1 uM, replicate 1
# [6] = 24 h, 1 µM, compound concentration 1 uM, replicate 2
# [7] = 24 h, 10 µM, compound concentration 10 uM, replicate 1
# [8] = 24 h, 10 µM, compound concentration 10 uM, replicate 2
structure (smiles),measurement,setting,value
Cc1ccc(NC(=O)Nc2cc(C(F)(F)F)ccc2F)cc1Nc1ccc2c(c1)NC(=O)/C2=C\c1ccc[nH]1,Population Apoptotic (%),[1],36%
same,Population Fragmented Nuclei (%),[1],13%
same,Population Healthy Nuclei (%),[1],59%
same,Population Hoechst High Intensity Objects (%),[1],10%
same,Population Membrane Permeable-Phenotype (%),[1],58%
same,Population Mitochondria Different-Phenotype (%),[1],0%
same,Population Mitotic Cells (%),[1],63%
same,Population Normal (%),[1],89%
same,Population Pyknosed Nuclei (%),[1],27%
same,Population Tubulin-Different-Phenotype (%),[1],36%
same,Total Cell Count,[1],178
same,Population Apoptotic (%),[2],100%
same,Population Fragmented Nuclei (%),[2],60%
same,Population Healthy Nuclei (%),[2],36%
same,Population Hoechst High Intensity Objects (%),[2],50%
same,Population Membrane Permeable-Phenotype (%),[2],63%
same,Population Mitochondria Different-Phenotype (%),[2],18%
same,Population Mitotic Cells (%),[2],0%
same,Population Normal (%),[2],49%
same,Population Pyknosed Nuclei (%),[2],3%
same,Population Tubulin-Different-Phenotype (%),[2],54%
same,Total Cell Count,[2],61
same,Population Apoptotic (%),[3],66%
same,Population Fragmented Nuclei (%),[3],15%
same,Population Healthy Nuclei (%),[3],52%
same,Population Hoechst High Intensity Objects (%),[3],17%
same,Population Membrane Permeable-Phenotype (%),[3],4%
same,Population Mitochondria Different-Phenotype (%),[3],3%
same,Population Mitotic Cells (%),[3],33%
same,Population Normal (%),[3],82%
same,Population Pyknosed Nuclei (%),[3],32%
same,Population Tubulin-Different-Phenotype (%),[3],5%
same,Total Cell Count,[3],210
same,Population Apoptotic (%),[4],20%
same,Population Fragmented Nuclei (%),[4],50%
same,Population Healthy Nuclei (%),[4],40%
same,Population Hoechst High Intensity Objects (%),[4],20%
same,Population Membrane Permeable-Phenotype (%),[4],0%
same,Population Mitochondria Different-Phenotype (%),[4],19%
same,Population Mitotic Cells (%),[4],80%
same,Population Normal (%),[4],80%
same,Population Pyknosed Nuclei (%),[4],9%
same,Population Tubulin-Different-Phenotype (%),[4],0%
same,Total Cell Count,[4],65
same,Population Apoptotic (%),[5],28%
same,Population Fragmented Nuclei (%),[5],10%
same,Population Healthy Nuclei (%),[5],61%
same,Population Hoechst High Intensity Objects (%),[5],8%
same,Population Membrane Permeable-Phenotype (%),[5],51%
same,Population Mitochondria Different-Phenotype (%),[5],0%
same,Population Mitotic Cells (%),[5],71%
same,Population Normal (%),[5],91%
same,Population Pyknosed Nuclei (%),[5],27%
same,Population Tubulin-Different-Phenotype (%),[5],31%
same,Total Cell Count,[5],179
same,Population Apoptotic (%),[6],100%
same,Population Fragmented Nuclei (%),[6],61%
same,Population Healthy Nuclei (%),[6],34%
same,Population Hoechst High Intensity Objects (%),[6],55%
same,Population Membrane Permeable-Phenotype (%),[6],55%
same,Population Mitochondria Different-Phenotype (%),[6],11%
same,Population Mitotic Cells (%),[6],0%
same,Population Normal (%),[6],44%
same,Population Pyknosed Nuclei (%),[6],3%
same,Population Tubulin-Different-Phenotype (%),[6],55%
same,Total Cell Count,[6],59
same,Population Apoptotic (%),[7],51%
same,Population Fragmented Nuclei (%),[7],18%
same,Population Healthy Nuclei (%),[7],61%
same,Population Hoechst High Intensity Objects (%),[7],17%
same,Population Membrane Permeable-Phenotype (%),[7],5%
same,Population Mitochondria Different-Phenotype (%),[7],3%
same,Population Mitotic Cells (%),[7],48%
same,Population Normal (%),[7],82%
same,Population Pyknosed Nuclei (%),[7],20%
same,Population Tubulin-Different-Phenotype (%),[7],5%
same,Total Cell Count,[7],237
same,Population Apoptotic (%),[8],50%
same,Population Fragmented Nuclei (%),[8],54%
same,Population Healthy Nuclei (%),[8],41%
same,Population Hoechst High Intensity Objects (%),[8],29%
same,Population Membrane Permeable-Phenotype (%),[8],0%
same,Population Mitochondria Different-Phenotype (%),[8],5%
same,Population Mitotic Cells (%),[8],50%
same,Population Normal (%),[8],70%
same,Population Pyknosed Nuclei (%),[8],4%
same,Population Tubulin-Different-Phenotype (%),[8],10%
same,Total Cell Count,[8],65
